{"source": "paper PMC5362268", "about": "(Cell, 2017)", "key": {"[1]": {"test_system": "Kras^lox/lox, Hras^−/−, Nras^−/− RERTn^ert/ert MEFs", "test": "MEF cell number after treatment", "type": "cell-based, mouse", "conditions": "6-well, 24 h treatment", "how_it_was_run": "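6-well format: 200,000 cells/well seeded 16 h beforehand. Medium replaced with medium containing test compound (from 10 mM DMSO stocks) at indicated concentrations. After 24 h, cells trypsinized and counted by Trypan Blue exclusion (Vi-Cell).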"}, "RALA-GTP in BJeLR cells": {"test_system": "RALA-GTP in BJeLR cells", "test": "RALA activation assay", "type": "cell-based, human", "how_it_was_run": "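BJeLR cells seeded 16 h before use in DMEM with 2% FBS, then given medium with test compound (from 10 mM DMSO stock) for 6 h. Cells washed twice with ice-cold 25 mM Tris, 100 mM NaCl, 1 mM TCEP, 5 mM MgCl2, 0.1% Tween-20 with protease inhibitor. RALA-GTP pulled down on beads, eluted in SDS buffer and blotted.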"}, "KRAS^wt": {"molecular_target": "KRAS^wt (Homo sapiens, UniProt P01116)", "test": "MST with RAS GTPases", "type": "binding", "conditions": "selectivity panel, GppNHp-loaded"}, "HT-1080 cells": {"test_system": "HT-1080 cells", "test": "Caspase 3/7 activation assay", "type": "cell-based, human", "conditions": "24 h; compared with staurosporine", "how_it_was_run": "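HT-1080 cells seeded at 1,000 cells/well in 384-well plates. After 16 h, test compound was added as a dilution series, made from 50 mM DMSO stocks and transferred into assay wells at 1:5 dilution.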"}, "HRAS^wt": {"molecular_target": "HRAS^wt (Homo sapiens, UniProt P01112)", "sequence (P01112 whole entry)": "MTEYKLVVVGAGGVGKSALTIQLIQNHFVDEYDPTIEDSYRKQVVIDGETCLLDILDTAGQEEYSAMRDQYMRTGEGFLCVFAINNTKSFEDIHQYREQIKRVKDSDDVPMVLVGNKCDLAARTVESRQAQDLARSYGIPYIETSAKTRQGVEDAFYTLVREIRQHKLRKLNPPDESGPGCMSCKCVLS", "test": "MST with RAS GTPases", "type": "binding", "conditions": "selectivity panel, GppNHp-loaded"}, "NRAS^wt": {"molecular_target": "NRAS^wt (Homo sapiens, UniProt P01111)", "sequence (P01111 whole entry)": "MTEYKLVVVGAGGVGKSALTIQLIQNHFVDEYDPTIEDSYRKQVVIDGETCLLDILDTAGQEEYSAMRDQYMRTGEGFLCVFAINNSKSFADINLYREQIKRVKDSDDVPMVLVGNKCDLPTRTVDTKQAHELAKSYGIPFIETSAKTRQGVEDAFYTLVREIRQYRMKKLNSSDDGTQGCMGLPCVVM", "test": "MST with RAS GTPases", "type": "binding", "conditions": "selectivity panel, GppNHp-loaded"}, "[2]": {"test_system": "HT-1080 cells (NRAS^Q61K)", "test": "Lethality with PI3K and BRAF overexpression", "type": "cell-based, human", "conditions": "24 h, 6-well format", "how_it_was_run": "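HT-1080 cells were retrovirally transduced using Phoenix-AMPHO supernatant, 0.45 µm filtered and added twice 4 h apart. After 48 h they were re-seeded under puromycin (2 μg/mL) for 6 d, and expression was checked by qPCR. Cells at 100,000/well in 6-well plates were treated 24 h, trypsinized, and viability read by Trypan blue exclusion (Vi-Cell).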"}, "KP^f/fC mice": {"test_system": "KP^f/fC mice", "test": "Toxicity in KP^f/fC mouse study", "type": "in vivo", "conditions": "30 mg/kg IP once daily"}, "[3]": {"test": "KC mouse weights on study", "type": "in vivo", "conditions": "individual mice"}, "KRAS^G12D-GppNHp": {"molecular_target": "KRAS^G12D-GppNHp (Homo sapiens, UniProt P01116, G12D)", "test": "Isothermal titration calorimetry", "type": "binding", "how_it_was_run": "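Test compound in the cell at 200 µM (1.25% DMSO); protein in the syringe at 2.0 mM, DMSO-matched. Run at 25 °C: 19 × 2 µl injections, 180 s apart; reference power 5 µcal/sec.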"}, "[4]": {"test_system": "T-ALL cells with mutant NRAS (G13V and G13D)", "test": "Viability of primary T-ALL patient samples", "type": "cell-based", "conditions": "Homo sapiens, 72 h", "how_it_was_run": "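Primary T-ALL lymphoblasts, 250,000 per well in 24-well plates, in triplicate. Treated with DMSO vehicle or test compound across 1 to 5 μM for 72 h. Viability by flow-based kit with counting beads, gating out GFP+ stromal cells and PI+ dead cells and particles.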"}, "[5]": {"test_system": "pERK and pAKT in BRAF-CAAX-containing MEFs", "test": "Western blots of mouse embryo fibroblasts", "type": "cell-based", "conditions": "compared with Kras MEFs", "how_it_was_run": "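MEFs seeded at 0.25 million/well in DMEM with Glutamax, 10% heat-inactivated FBS and P/S. Serum-starved 24 h, then given test compound in serum-free medium; EGF 10 ng/ml for 15 min where indicated. Band intensities background-subtracted; pERK and pAKT expressed as (phospho/tubulin)/(total/tubulin) and normalised to DMSO.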"}, "[6]": {"test": "Microsomal stability assay", "type": "in vitro ADME", "conditions": "human, over 120 minutes", "how_it_was_run": "(§1)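 Liver microsomes incubated in 100 mM phosphate buffer, pH 7.4, supplemented with an NADPH-regenerating system (solutions A and B).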"}, "MDA-MB-231 xenograft": {"test_system": "MDA-MB-231 xenograft", "test": "Xenograft therapeutic study in mice", "type": "in vivo, mouse", "conditions": "180 mg/kg orally, 10 doses, 15 days of treatment, nude mice", "how_it_was_run": "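Eight-week-old female nude mice received 7 million MDA-MB-231 cells subcutaneously. After 3 d they were randomised at ~58 mm³ tumours. Dosing was oral, 180 mg/kg (12 mg/mL, 10% DMSO, pH 4) or vehicle, 10 doses over 14 d. Tumours measured by caliper every 2 d; volume = 0.523 × length × width².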"}, "K mouse weights on study": {"test": "K mouse weights on study", "type": "in vivo", "conditions": "individual mice"}, "[7]": {"test": "Microsomal stability assay", "type": "in vitro ADME", "conditions": "mouse, over 120 minutes", "how_it_was_run": "as §1"}, "KRAS^G12D D38A": {"molecular_target": "KRAS^G12D D38A (Homo sapiens, UniProt P01116, D38A/G12D)", "test": "MST, D38A point mutant", "type": "binding", "conditions": "compared with KRAS^G12D"}, "[8]": {"test": "Pharmacokinetic analysis in mice", "type": "in vivo, mouse", "conditions": "20 mg/kg, plasma", "how_it_was_run": "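Plasma flash-frozen in liquid nitrogen, stored at −80 °C, and assayed by UPLC-MS-MS. Plasma from six untreated mice used for calibration and matrix correction. AUCINF calculated from t = 0 to infinity using calculated half-life and last measured concentration.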"}}, "note": "Several values for one entry are separate records, joined by “and”; a condition that tells them apart may be missing. Equal entries are not always repeated."}
{"compound": "NC1(C(=O)NCCCn2cc(-c3ccc(OC(F)(F)F)cc3)c3cc(CN4CCN(Cc5c(Cl)cccc5Cl)CC4)ccc32)CCNCC1", "note": "[compound 3144, 4-amino-N-(3-(5-((4-(2,6-dichlorobenzyl)piperazin-1-yl)methyl)-3-(4-(trifluoromethoxy)phenyl)-1H-indol-1-yl)propyl)piperidine-4-carboxamide]", "values": [{"measurement": "concentrations not reducing the number of MEFs below the starting number", "setting": "[1]", "result": "below 3 μM"}, {"measurement": "RALA-GTP", "setting": "RALA-GTP in BJeLR cells", "result": "decreased"}, {"measurement": "binding by MST", "setting": "KRAS^wt", "result": "detected binding"}, {"measurement": "caspase activity", "setting": "HT-1080 cells", "result": "induced caspase activity to a similar level as staurosporine"}, {"measurement": "binding by MST", "setting": "HRAS^wt", "result": "detected binding"}, {"measurement": "binding by MST", "setting": "NRAS^wt", "result": "detected binding"}, {"measurement": "lethality upon overexpression of activated alleles of PI3K and/or BRAF", "setting": "[2]", "result": "reduced"}, {"measurement": "toxicity", "setting": "KP^f/fC mice", "result": "Toxicity was observed"}, {"measurement": "KC mouse weights", "setting": "[3]; day 1 on study", "result": "33 and 30.5 and 30.7 and 33.5 and 35.8"}, {"measurement": "KC mouse weights", "setting": "[3]; day 2 on study", "result": "32.2 and 28.1 and 27.8 and 33.5 and 34.5"}, {"measurement": "KC mouse weights", "setting": "[3]; day 3 on study", "result": "29.9 and 24.84 and 32 and 26.86"}, {"measurement": "KC mouse weights", "setting": "[3]; day 4 on study", "result": "28.8 and 23.6 and 30.5"}, {"measurement": "KC mouse weights", "setting": "[3]; day 5 on study", "result": "28.5 and 30.2"}, {"measurement": "Kd", "setting": "KRAS^G12D-GppNHp", "result": "17.8 ± 4.5", "unit": "µM"}, {"measurement": "viability at 5 µM", "setting": "[4]", "result": "20 to 40", "unit": "%"}, {"measurement": "pERK and pAKT abundance", "setting": "[5]", "result": "more resistant"}, {"measurement": "stability in liver microsomes", "setting": "[6]", "result": "relatively stable"}, {"measurement": "tumor growth", "setting": "MDA-MB-231 xenograft", "result": "inhibition of tumor growth"}, {"measurement": "K mouse weights", "setting": "K mouse weights on study; day 1 on study", "result": "19.1 and 14.5 and 22.9 and 26.1 and 18.5"}, {"measurement": "K mouse weights", "setting": "K mouse weights on study; day 2 on study", "result": "18.4 and 14.1 and 21.6 and 24.7 and 17.4"}, {"measurement": "K mouse weights", "setting": "K mouse weights on study; day 3 on study", "result": "18.6 and 14.2 and 20.7 and 23.6 and 17"}, {"measurement": "K mouse weights", "setting": "K mouse weights on study; day 4 on study", "result": "17.5 and 14.2 and 20.1 and 23.27 and 17.7"}, {"measurement": "K mouse weights", "setting": "K mouse weights on study; day 5 on study", "result": "17.5 and 13.63 and 19.8 and 22.7 and 16.5"}, {"measurement": "stability in liver microsomes", "setting": "[7]", "result": "relatively stable"}, {"measurement": "binding affinity to D38A mutant", "setting": "KRAS^G12D D38A", "result": "reduced binding affinity"}, {"measurement": "Tlast", "setting": "[8]; IP, male C57BL/6 mice", "result": 12, "unit": "h"}, {"measurement": "Tlast", "setting": "[8]; IV, male C57BL/6 mice", "result": 12, "unit": "h"}, {"measurement": "HL_Lambda_z", "setting": "[8]; PO, male C57BL/6 mice", "result": ">12", "unit": "h"}, {"measurement": "Tlast", "setting": "[8]; PO, male C57BL/6 mice", "result": 12, "unit": "h"}, {"measurement": "AUC(0-inf)", "setting": "[8]; male, C57BL/6, mouse, po", "result": 5650, "unit": "ng·h/mL"}]}
